Data set [1] deals with T1, Chondroitin sulfate N-acetylgalactosaminyltransferase 1 (Homo sapiens) (UniProt Q8TDX6).
T1 sequence (whole entry): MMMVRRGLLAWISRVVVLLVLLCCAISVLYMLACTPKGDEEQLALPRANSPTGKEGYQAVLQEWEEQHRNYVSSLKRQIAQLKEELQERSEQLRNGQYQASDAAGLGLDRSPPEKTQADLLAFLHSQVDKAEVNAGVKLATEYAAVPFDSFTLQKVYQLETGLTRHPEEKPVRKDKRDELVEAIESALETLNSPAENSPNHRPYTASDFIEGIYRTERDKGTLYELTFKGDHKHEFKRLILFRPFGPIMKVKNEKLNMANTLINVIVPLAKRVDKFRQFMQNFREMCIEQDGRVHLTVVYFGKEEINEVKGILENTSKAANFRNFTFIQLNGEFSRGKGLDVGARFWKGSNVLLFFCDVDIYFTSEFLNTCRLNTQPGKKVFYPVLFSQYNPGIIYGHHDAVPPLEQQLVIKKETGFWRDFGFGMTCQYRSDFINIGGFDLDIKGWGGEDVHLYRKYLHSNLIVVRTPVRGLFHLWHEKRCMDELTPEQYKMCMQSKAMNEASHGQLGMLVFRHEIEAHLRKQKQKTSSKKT
Kind of data set: Destabilization of CSGalNacT-1 in HCV infected human HuH7.5 cells assessed as reduction in CSGalNacT-1 mRNA levels at 6.25 to 100 uM measured after 72 hrs by qRT-PCR analysis. To be noted: dose 6.25-100 µM. Summed up: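 Huh7.5 cells infected with HCV (45 IU/cell) and exposed to compound for 72 h. CSGalNAcT-1 protein measured by Western blot and mRNA by qRT-PCR. Error bars are SD of three independent experiments.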
(In general: Quantitative PCR measures a nucleic acid by following its amplification.)

Data set [2] concerns Hepatitis C virus. The experiment in a line: Antiviral activity against HCV infected in human HuH7.5 cells assessed as inhibition of viral protein level during early stage at 6.25 to 25 uM incubated for 2 hrs prior to compound washout followed by supplementation of fresh culture medium and measured after 72 hrs by Western blot analysis. The format is functional, organism-based. To be noted: Hepacivirus hominis; Huh-7; dose 6.25-25 µM. The method in brief:
(§1)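 Huh7.5 cells seeded 24 h earlier, infected with HCV (150 IU/cell) with simultaneous compound or solvent control for 2 h. Cells washed with PBS and given fresh medium. Intracellular RNA (qRT-PCR) and protein (Western blot) extracted at 72 h.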
For orientation: Immunoblotting shows a protein as a band on a membrane.

Data set [3] concerns the target T1, Chondroitin sulfate N-acetylgalactosaminyltransferase 1 (Homo sapiens). Kind of data set: Destabilization of CSGalNacT-1 in human Huh7.5 cells assessed as reduction in CSGalNacT-1 mRNA levels by gene chip assay. It is filed as cell-based.
For data set [4] the target is unchanged. The experiment in a line: Destabilization of CSGalNacT-1 in human Huh7.5 cells assessed as down regulation of CSGalNacT-1 protein levels at 25 uM measured after 24 hrs in presence of protease inhibitor MG132 by Western blot analysis. The format is cell-based. The method in brief: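 Huh7.5 cells cotreated with compound (25 μM) and proteasome inhibitor MG132 (1 μM). Cells given compound alone or MG132 alone served as controls. After 24 h, total intracellular protein extracted and CSGalNAcT-1 detected by Western blot.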

For data set [5], the system named is Hepatitis C virus. The experiment in a line: Synergistic antiviral activity against HCV J6/JFH/JC1 infected in human HuH7.5 cells assessed as inhibition of viral protein levels at 6.25 uM in presence of daclatasvir measured after 72 hrs by western blot analysis. It is filed as functional, organism-based. The settings on record: Hepacivirus hominis. The method in brief:
(§2)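 Huh7.5 cells infected with HCV (45 IU/cell) and simultaneously treated with compound (6.25 μM) alone, DAA alone, or both. […] Intracellular protein analysed by Western blot at 72 h. At least triplicate, mean ± SD, Student's t test.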

A short description of data set [6]: Selectivity index, ratio of CC50 for cytotoxicity against human Huh7.5 cells assessed as reduction in cell viability incubated for 72 hrs by MTT assay to EC50 for antiviral activity against HCV genotype 2a J6/JFH/JC1 infected in human Huh7.5 cells assessed as reduction in viral RNA levels measured after 72 hrs by qRT-PCR analysis. It is filed as toxicity, cell-based. The settings on record: read-out: Ratio CC50/EC50. (In general: Tetrazolium assays rely on reduction of a dye to a coloured formazan, in cell work by metabolically active cells.)

Another data set has as its system Hepacivirus hominis. Kind of data set: Inhibition of HCV NS5B polymerase.
In data set [7] the test system is Hepatitis C virus. The experiment in a line: Antiviral activity against HCV subgenomic replicon harboring I377-3'del.S infected in human GS4.3 cells assessed as inhibition of viral replication at 0.23 to 18.52 uM after 72 hrs by qRT-PCR analysis. The format is functional, organism-based. The settings on record: Hepacivirus hominis, Liver, dose 0.23-18.52 µM. Summed up:
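GS4.3 cells (Huh7 carrying HCV subgenomic replicon I377-3′del.S) seeded at 3 × 10^4/cm2, after 24 h treated with compound or solvent control. After 72 h intracellular RNA extracted and replicon RNA measured by qRT-PCR. Cytotoxicity checked by MTT at 72 h.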

Data set [8] in a line: Antiviral activity against HCV subtype 2a J6/JFH/JC1 infected in human Huh7.5 cells assessed as reduction in viral RNA levels measured after 72 hrs by qRT-PCR analysis. To be noted: Hepatitis C virus, J6/JFH/JC1, Huh7.5, 72 h.
Data set [9] concerns Hepatitis C virus. Kind of data set: Antiviral activity against HCV J6/JFH/JC1 harboring A156T mutant infected in human Huh7.5 cells assessed as inhibition of viral replication measured after 72 hrs by qRT-PCR analysis. The format is functional, organism-based, Hepacivirus hominis. The settings on record: J6/JFH/JC1, Huh7.5, 72 h.
Another data set relates to Huh7.5. The experiment in a line: Effect on CD36 expression level in human Huh7.5 cells at 6.25 to 25 uM by Western blot analysis. The format is functional, cell-based. To be noted: dose 6.25-25 µM.
Data set [10] concerns Hepatitis C virus. Kind of data set: Synergistic antiviral activity against HCV J6/JFH/JC1 infected in human HuH7.5 cells assessed as combination index measured after 72 hrs in presence of sofosbuvir by Chou-Talalay method. It is filed as functional, Hepacivirus hominis.
Data set [11] deals with Hepatitis C virus. Kind of data set: Synergistic antiviral activity against HCV J6/JFH/JC1 infected in human HuH7.5 cells assessed as combination index measured after 72 hrs in presence of simeprevir by Chou-Talalay method. It is filed as functional, Hepacivirus hominis.
Data set [12] can be described thus: Resistance ratio of EC50 for antiviral activity against HCV J6/JFH/JC1 harboring S282T mutant infected in human Huh7.5 cells to EC50 for antiviral activity against wild-type HCV J6/JFH/JC1 infected in human Huh7.5 cells. It is filed as functional.
Data set [13] in a line: Resistance ratio of EC50 for antiviral activity against HCV J6/JFH/JC1 harboring D168V mutant infected in human Huh7.5 cells to EC50 for antiviral activity against wild-type HCV J6/JFH/JC1 infected in human Huh7.5 cells. It is filed as functional.
For data set [14], the system named is Hepatitis C virus. Kind of data set: Antiviral activity against HCV infected in human HuH7.5 cells assessed as inhibition of viral RNA levels during early stage at 6.25 to 25 uM incubated for 2 hrs prior to compound washout followed by supplementation of fresh culture medium and measured after 72 hrs by qRT-PCR analysis. To be noted: Hepacivirus hominis; Huh-7; dose 6.25-25 µM. It is filed as functional, organism-based. Summed up: as §1

Data set [15] concerns Hepatitis C virus. The experiment in a line: Synergistic antiviral activity against HCV J6/JFH/JC1 infected in human HuH7.5 cells assessed as inhibition of viral protein levels at 6.25 uM in presence of sofosbuvir measured after 72 hrs by western blot analysis. It is filed as functional, organism-based. To be noted: Hepacivirus hominis. Summed up:
as §2

Structures are written as SMILES. Calls of active or inactive are those of the source. The calls are words filed in the database; no cut-off is given here.

In the case of `COc1cc(/C=C/c2ccccc2)c(C(=O)O)c(O)c1CC=C(C)C`, the result (in [1]; in the data set on Hepatitis C virus [2]; in data set [4]; with Hepatitis C virus [7]; with Huh7.5; in the data set on Hepatitis C virus [14]) was inactive. The result (in [3]; with Hepatitis C virus [5]; in the data set on Hepatitis C virus [15]) was Active. Also, in data set [6], the selectivity ratio at 72 h stood at 40. Also, in the data set on Hepacivirus hominis, the inhibition result is “inactive”. Besides, the half-maximal effective concentration (EC50) in data set [8] came to 3.17 µM; with Hepatitis C virus [9], 6.44 µM. The figures for the CI with Hepatitis C virus [10] and with Hepatitis C virus [11] were 0.693 and 0.953, respectively. Moreover, the results for the Ratio EC50 in data set [12] and in [13] were 2.8 and 1.3, respectively.

A word on the EC50: it is the midpoint of the concentration-response curve.
